Consider two molecules from ChEMBL document CHEMBL5653632, “PRMT5 inhibition disrupts splicing and stemness in glioblastoma” (Nat Commun, 2021).

SMILES strings stand for the structures. Activity calls are given as the source filed them. No cut-off for these calls is given here.

Data set [1] is described as follows: Drug concentration in NSG mouse plasma at 100 mg/kg, po measured after 24 hrs. Format: ADME, organism-based. The essentials: (§1)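 Single oral gavage to NSG mice (n = 3) at 25, 50 or 100 mg/kg; a 10× DMSO stock was diluted into 1% HEC/0.25% Tween 80/0.05% antifoam. Sacrifice at 24 h. Plasma came from cardiac-puncture blood. Brains were taken after PBS transcardiac perfusion and flash frozen. LC-MS quantitation used a 10-point standard curve of 10–10,000 ng/mL.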

Data set [2] concerns G411. Put plainly: In vivo inhibition of PRMT5 in human G411 cells xenografted in NSG mouse assessed as reduction in SDMA level at 50 mg/kg, po administered as 3 days on and 4 days off schedule for 4 cycles. Format: functional, organism-based. The conditions noted are these: time 28.0 day. The essentials: (§2)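 Female NSG mice aged 5–10 weeks received 2 × 10^4 G411 GSCs stereotaxically into the forebrain (2 mm lateral, 1 mm posterior to bregma, 3 mm deep). From 1 week post-implant, mice got 50 mg/kg by oral gavage in 1% HEC/0.25% Tween 80/0.05% antifoam, 3 days on/4 off, for 4 cycles or until endpoint. Endpoint brains went to H&E; tumor tissue went to SDMA western blot.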

Data set [3] can be described thus: Toxicity in NSG mouse assessed as body weight loss at 50 mg/kg, po administered as 3 days on and 4 days off schedule and measured upto 8 weeks. It counts as organism-based. To be noted: in vivo, 1344 h. The essentials: (§3)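 NSG mice, 3 per group, dosed orally in weekly cycles of 3 days on and 4 days off. Weight and condition were recorded twice weekly. Mice losing more than 20% body weight were sacrificed.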

A short description of data set [4]: Drug concentration in NSG mouse brain at 100 mg/kg, po measured after 24 hrs. It counts as ADME, organism-based. To be noted: read-out: Ct. The essentials:
as §1

Data set [5] in a line: Antiproliferative activity against human BT50 cells incubated for 9 to 12 days by IncuCyte zoom live-cell imaging analysis. It counts as functional, cell-based.
In data set [6] the test system is G411. Put plainly: Antitumor activity against human G411 cells xenografted in NSG mouse assessed as reduction in dense cell growth at 50 mg/kg, po administered as 3 days on and 4 days off schedule for 4 cycles. To be noted: time 28.0 day. It counts as functional, organism-based. The essentials: as §2
(In general: In xenograft studies the graft and the host belong to different species.)

For data set [7], the system named is G411. Put plainly: Antitumor activity against human G411 xenografted in NSG mouse assessed as mean survival time at 50 mg/kg, po administered as 3 days on and 4 days off schedule for 4 cycles (reference value: 30 days). Format: functional. To be noted: time 28 day. The essentials:
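Female NSG mice, 5–10 weeks old, 12 per group. 2 × 10^4 G411 cells were injected stereotactically into the forebrain, 3 mm deep. Oral gavage started 1 week later in vehicle of 1% HEC/0.25% Tween 80/0.05% antifoam, given daily for 3 days then 4 days off, for 4 cycles or until end point. Mice were euthanized at neurological symptoms with domed head. Survival was compared by log-rank test.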

A short description of data set [8]: Toxicity in NSG mouse assessed as body weight loss at 50 mg/kg, po administered every other day for 3 weeks. It counts as organism-based. To be noted: in vivo, 504 h.
For data set [9], the target named is Protein arginine N-methyltransferase 5 (Homo sapiens) (UniProt O14744). Kind of data set: Inhibition of PRMT5 in human G411 cells assessed as reduction in SDMA level at 1 uM after 5 days by Western blot analysis. It counts as cell-based. To be noted: time 5.0 day. The essentials: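 Symmetric dimethylarginine on SmB/B' was measured by western blot with IRDye secondary antibodies and infrared imaging.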
A general note: In western blotting, separated proteins are transferred to a membrane and probed.

The nature of data set [10]: Antiproliferative activity against human HF7450 cells incubated for 9 to 12 days by IncuCyte zoom live-cell imaging analysis. It counts as functional, cell-based. The essentials: (§4)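 Adherent culture on poly-L-ornithine/laminin in serum-free NS-A medium with EGF and bFGF (10 ng/mL each) and heparin. Nine concentrations (3 nM–30 µM), three technical replicates per dose, DMSO control, medium and drug refreshed every 5 days, run until DMSO wells were confluent (9–20 days). Confluence was imaged live and normalized to DMSO. Curves were taken at the 95th percentile of time to DMSO confluence, and AAC was calculated.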

The nature of data set [11]: Toxicity in NSG mouse assessed as tolerability at 50 mg/kg, po administered as 3 days on and 4 days off schedule and measured upto 8 weeks. Format: organism-based. To be noted: in vivo, 1344 h. The essentials:
as §3

Data set [12] has as its system G583. Put plainly: Induction of apoptosis in human G583 cells at 1 uM after 5 days by Annexin-V staining based IncuCyte live cell imaging analysis. Format: functional. To be noted: time 5.0 day.
Data set [13] in a line: Antiproliferative activity against human G861 cells incubated for 9 to 12 days by IncuCyte zoom live-cell imaging analysis. Format: functional, cell-based. The essentials:
as §4

Data set [14] in a line: Antiproliferative activity against human G719 cells incubated for 9 to 12 days by IncuCyte zoom live-cell imaging analysis. Format: functional, cell-based. The essentials:
(§5)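 Adherent GSC lines on poly-L-ornithine/laminin in serum-free EGF/bFGF medium were exposed to nine concentrations from 3 nM to 30 µM, with three technical replicates per dose. Exposure lasted 9–20 days until DMSO controls were confluent, with drug-containing medium refreshed every 5 days. IncuCyte confluence was normalized to DMSO. Curves were built at the 95th percentile of DMSO time-to-confluence, and AAC was derived with PharmacoGx.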

Another data set deals with G561. Put plainly: Inhibition of cell growth in human G561 cells pretreated with compound for 14 days followed by compound washout and measured after 14 days. To be noted: time 14.0 day. Format: functional, cell-based. The essentials:
(§6)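 GSC lines were treated with 1 µM for 14 days. Compound was then washed out, and growth was followed for a further 14 days.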

The nature of data set [15]: Antiproliferative activity against human G637 cells incubated for 9 to 12 days by IncuCyte zoom live-cell imaging analysis. Format: functional, cell-based. The essentials: as §5
Data set [16] is described as follows: Antiproliferative activity against human G567 cells incubated for 9 to 12 days by IncuCyte zoom live-cell imaging analysis. Format: functional, cell-based. The essentials:
as §5

The nature of data set [17]: Antiproliferative activity against human BT67 cells incubated for 9 to 12 days by IncuCyte zoom live-cell imaging analysis. It counts as functional, cell-based.
The nature of data set [18]: Antiproliferative activity against human BT301 cells incubated for 9 to 12 days by IncuCyte zoom live-cell imaging analysis. It counts as functional, cell-based.
Data set [19] in a line: Antiproliferative activity against human G571 cells incubated for 9 to 12 days by IncuCyte zoom live-cell imaging analysis. Format: functional, cell-based. The essentials: as §5
Data set [20] can be described thus: Antiproliferative activity against human G584 cells incubated for 9 to 12 days by IncuCyte zoom live-cell imaging analysis. Format: functional, cell-based. The essentials: as §5
Data set [21] can be described thus: Antiproliferative activity against human G752 cells incubated for 9 to 12 days by IncuCyte zoom live-cell imaging analysis. It counts as functional, cell-based. The essentials:
as §5

A short description of data set [22]: Antiproliferative activity against human BT189 cells incubated for 9 to 12 days by IncuCyte zoom live-cell imaging analysis. It counts as functional, cell-based.
In data set [23] the test system is G583. Kind of data set: Inhibition of cell growth in human G583 cells pretreated with compound for 14 days followed by compound washout and measured after 14 days. It counts as functional, cell-based. The conditions noted are these: time 14.0 day. The essentials: as §6
A short description of data set [24]: Antiproliferative activity against human BT94 cells incubated for 9 to 12 days by IncuCyte zoom live-cell imaging analysis. Format: functional, cell-based.
Data set [25] can be described thus: Antiproliferative activity against human BT238 cells incubated for 9 to 12 days by IncuCyte zoom live-cell imaging analysis. It counts as functional, cell-based.
Another data set deals with G837. Kind of data set: Inhibition of cell growth in human G837 cells pretreated with compound for 14 days followed by compound washout and measured after 14 days. It counts as functional, cell-based. To be noted: time 14.0 day. The essentials:
as §6

A short description of data set [26]: Antiproliferative activity against human G613 cells incubated for 9 to 12 days by IncuCyte zoom live-cell imaging analysis. Format: functional, cell-based. The essentials: as §5
Data set [27] relates to G411. Kind of data set: Inhibition of cell growth in human G411 cells pretreated with compound for 14 days followed by compound washout and measured after 14 days. Format: functional, cell-based. To be noted: time 14.0 day. The essentials:
as §6

Sequence of Protein arginine N-methyltransferase 5 (Homo sapiens) (O14744 whole entry): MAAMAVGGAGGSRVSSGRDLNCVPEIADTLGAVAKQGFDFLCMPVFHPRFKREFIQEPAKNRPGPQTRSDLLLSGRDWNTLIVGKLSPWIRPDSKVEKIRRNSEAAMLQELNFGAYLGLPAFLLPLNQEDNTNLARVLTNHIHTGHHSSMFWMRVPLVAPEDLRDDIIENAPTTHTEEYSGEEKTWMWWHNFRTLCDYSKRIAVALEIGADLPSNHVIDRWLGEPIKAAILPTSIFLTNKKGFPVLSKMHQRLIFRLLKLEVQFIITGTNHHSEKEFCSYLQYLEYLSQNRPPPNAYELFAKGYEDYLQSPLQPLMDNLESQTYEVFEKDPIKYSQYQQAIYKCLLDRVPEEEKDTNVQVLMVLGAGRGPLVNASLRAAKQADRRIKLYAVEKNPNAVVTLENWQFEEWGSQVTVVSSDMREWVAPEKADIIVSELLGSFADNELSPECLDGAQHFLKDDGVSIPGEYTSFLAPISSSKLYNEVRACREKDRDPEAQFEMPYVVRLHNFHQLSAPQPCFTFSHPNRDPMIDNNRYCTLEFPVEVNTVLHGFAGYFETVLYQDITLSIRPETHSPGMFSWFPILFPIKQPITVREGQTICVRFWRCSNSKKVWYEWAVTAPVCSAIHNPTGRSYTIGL

`Nc1ncnc2c1ccn2[C@@H]1O[C@H]([C@H](O)c2ccccc2)[C@@H](O)[C@H]1O`: the values for the concentration at 24 h in data set [1] and in data set [4] were 159 nM and 269 nM, respectively. Also, the inhibition entry (in the data set with G411 [2]; in [9]) was “Active” each time. The Activity is under 10% in [3], over 20% in data set [8] and “Non-Toxic” in data set [11]. In addition, the values for the IC50 in [5] and in data set [13] were 20 nM and 40 nM, respectively. Besides, the outcome in the data set on G411 [6] and in the data set on G583 [12] was Active. In the data set on G411 [7], the Time was found to be 37 days. Besides, the concentration giving a half-maximal response (EC50) (usually the concentration needed to bring the measured effect to its halfway point) in data set [10] came out at 3 nM.
As for `O=C(NC[C@H](O)CN1CCc2ccccc2C1)c1ccnc(NC2CCC2)c1`, the half-maximal inhibitory concentration (IC50) – broadly, the concentration that gives 50% inhibition – worked out at 9230 nM in data set [14]; 340 nM in data set [15]; 29300 nM in data set [16]; 50 nM in data set [17]; 100 nM in data set [18]; 45600 nM in data set [19]. For the same molecule, the IC50 was 39000 nM in data set [20]; 110 nM in data set [22]; 60 nM in data set [24]; 1280 nM in [13]; 150 nM in data set [25]; 19200 nM in data set [26]. Further, the inhibition result in the data set on G561, with G837 and in the data set with G411 [27] was “inactive” in each case. Moreover, the inhibition entry (in data set [9]; in the data set on G583 [23]) was “Active” throughout. The EC50 in data set [21] stood at 50 nM; in data set [10], 155 nM. The outcome with G583 [12] was Active.
